Results: ChEMBL document CHEMBL1157487, “Discovery of potent CCR4 antagonists: Synthesis and structure-activity relationship study of 2,4-diaminoquinazolines” (Bioorg Med Chem, 2008)

What was measured:
[1] = molecular target: T1, C-C chemokine receptor type 4 (Homo sapiens) (UniProt P51679); assay: Displacement of [125I]CCl22 from human CCR4 receptor expressed in mouse B300-19 cells at 1 uM by SPA; assay type: cell-based
T1 sequence (whole entry): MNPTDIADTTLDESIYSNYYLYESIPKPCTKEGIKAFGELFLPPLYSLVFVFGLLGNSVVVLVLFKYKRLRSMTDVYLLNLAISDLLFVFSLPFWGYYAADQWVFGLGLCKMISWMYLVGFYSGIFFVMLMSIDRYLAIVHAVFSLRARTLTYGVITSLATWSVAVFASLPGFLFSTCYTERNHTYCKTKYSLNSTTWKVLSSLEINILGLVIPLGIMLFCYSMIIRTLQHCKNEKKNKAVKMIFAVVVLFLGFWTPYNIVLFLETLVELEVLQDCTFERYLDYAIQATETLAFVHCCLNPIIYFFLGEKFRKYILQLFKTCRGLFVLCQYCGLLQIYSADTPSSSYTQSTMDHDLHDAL
Outline: (§1)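 SPA on whole human CCR4-expressing B300-19 cells (2×10^5/well) with 25 pM [125I]CCL22 and WGA SPA beads, test compound, in 50 mM Hepes pH 7.4, 5 mM MgCl2, 1 mM CaCl2, 0.1% BSA; 2 h, 25 °C. Nonspecific binding defined with 10 nM unlabeled CCL22. Duplicate, four concentrations, usually two determinations averaged. IC50 by non-linear curve fitting.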

[2] = molecular target: T1, C-C chemokine receptor type 4 (Homo sapiens); assay: Antagonist activity at human CCR4 receptor expressed in mouse B300-19 cells at 1 uM by [35S]GTPgammaS binding assay; assay type: functional, cell-based
Outline: (§2)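 Membranes from human CCR4-expressing B300-19 cells (1 µg protein/well) with 150 pM [35S]GTPγS, 2 µM GDP, 3 nM MDC (CCL22), WGA SPA beads, test compound in 20 mM Hepes-NaOH pH 7.05, 100 mM NaCl, 5 mM MgCl2, 0.2% BSA; 1.5 h, 25 °C. Percent inhibition against no-compound and no-CCL22 controls. Duplicate, four concentrations, usually two determinations averaged. IC50 by non-linear fitting.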

[3] = molecular target: T1, C-C chemokine receptor type 4 (Homo sapiens); assay: Antagonist activity at human CCR4 receptor expressed in mouse B300-19 cells assessed as CCL22-induced chemotaxis by bioluminescent assay; assay type: functional, cell-based
Outline: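 Stably transfected B300-19 cells (human CCR4 cDNA, G418 selection) at 5×10^6 cells/mL in RPMI 1640 with 0.1% BSA, pretreated with test compound; placed over 3 nM human CCL22 in 5-µm-pore polycarbonate filter chambers, 3 h, 37 °C, 5% CO2. Migrated cells quantified by ATP bioluminescence. Controls without compound or without CCL22. Triplicate, four concentrations. IC50 by non-linear curve fitting.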

[4] = molecular target: T2, C-C chemokine receptor type 4 (Homo sapiens, UniProt P51679); assay: Antagonist activity at human CCR4 receptor expressed in mouse B300-19 cells by [35S]GTPgammaS binding assay; assay type: functional, cell-based; outline: as §2
T2 sequence (P51679 whole entry): T1 sequence (whole entry)

[5] = molecular target: T3, C-C chemokine receptor type 4 (Mus musculus) (UniProt P51680); assay: Antagonist activity at mouse CCR4 receptor expressed in mouse B300-19 cells assessed as CCL22-induced chemotaxis by bioluminescent assay; assay type: functional, cell-based
T3 sequence (whole entry): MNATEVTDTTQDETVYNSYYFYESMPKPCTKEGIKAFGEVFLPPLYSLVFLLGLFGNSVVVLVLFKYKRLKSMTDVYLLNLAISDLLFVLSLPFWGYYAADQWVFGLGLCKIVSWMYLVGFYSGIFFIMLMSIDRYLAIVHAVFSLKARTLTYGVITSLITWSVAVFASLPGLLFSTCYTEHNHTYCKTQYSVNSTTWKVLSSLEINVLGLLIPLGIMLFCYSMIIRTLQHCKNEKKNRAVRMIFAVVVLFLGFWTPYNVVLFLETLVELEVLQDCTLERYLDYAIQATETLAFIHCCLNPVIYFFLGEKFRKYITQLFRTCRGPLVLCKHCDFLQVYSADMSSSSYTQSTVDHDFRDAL
Outline: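 Chemotaxis of B300-19 stable transformants carrying mouse CCR4 cDNA, suspended at 5×10^6 cells/mL in RPMI 1640 plus 0.1% BSA with test compound; 1 nM mouse CCL22 in lower wells, 5-µm pore filters, 3 h at 37 °C, 5% CO2. Migrated cells counted by ATP bioluminescence. Triplicate at four concentrations. IC50 from non-linear curve fit.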

[6] = molecular target: T2, C-C chemokine receptor type 4; assay: Displacement of [125I]CCl22 from human CCR4 receptor expressed in mouse B300-19 cells by SPA; assay type: cell-based; outline: as §1
[7] = Cytotoxicity against CCR4 expressing mouse B300-19 cells at 3 uM after 12 hrs by alamar blue assay; assay type: cell-based; details: b300-19, 12 h
Outline: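 CCR4-expressing B300-19 cells (5×10^4/well) in RPMI 1640 with 10% FBS, 2-mercaptoethanol and antibiotics, 37 °C, 5% CO2, exposed to 0.3–10 µM compound for 12 h, then Alamar Blue for 4 h; fluorescence read at excitation 570 and emission 600 nm. Viability relative to untreated wells; minimum cytotoxic dose is the concentration lowering viability below 70%.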

[8] = molecular target: T1, C-C chemokine receptor type 4 (Homo sapiens); assay: Antagonist activity at human CCR4 receptor expressed in mouse B300-19 cells assessed as CCL22-induced chemotaxis at 1 uM by bioluminescent assay; assay type: functional, cell-based

inhibition [1] [%]	inhibition [2] [%]	Activity [3] [µM]	IC50 [4] [nM]	Activity [5] [µM]	IC50 [6] [nM]	inhibition [8] [%]	Compound	Activity [7]
8	8	–	–	–	–	–	COc1cc2nc(NCCCN3CCCC3=O)nc(NC3CCCCCC3)c2cc1OC	–
19	8	–	–	–	–	–	COc1cc2nc(N3CCC(N4CCCC4)CC3)nc(N3CCCCC3)c2cc1OC	–
16	35	–	–	–	–	–	COc1cc2nc(NCCCN3CCCC3)nc(NC3CCCCCC3)c2cc1OC	–
4	< 0	0.1	13	–	–	–	COc1cc2nc(N3CCC(NC4CCCC4)CC3)nc(NC3CCCCCC3)c2cc1OC	–
< 0	4	–	–	–	–	–	COc1cc2nc(N3CCC(N4CCCC4)CC3)nc(NC3CCN(Cc4ccccc4)CC3)c2cc1OC	–
100	92	0.14	18	0.039	73	–	COc1cc2nc(N3CCC(N4CCCCC4)CC3)nc(NC3CCCCCC3)c2cc1OC	–
11	7	–	–	–	–	–	COc1cc2nc(N3CCCCC3)nc(NC3CCCCCC3)c2cc1OC	–
15	12	–	–	–	–	–	COc1cc2nc(N3CCC(C)CC3)nc(NC3CCCCCC3)c2cc1OC	–
< 0	13	–	–	–	–	–	COc1cc2nc(N3CCN(C)CC3)nc(NC3CCCCCC3)c2cc1OC	–
–	10	0.41	31	0.8	–	–	COc1ccc2nc(N3CCC(N4CCCC4)CC3)nc(NC3CCCCCC3)c2c1	–
3	< 0	–	–	–	–	–	COc1cc2nc(N3CCC(O)CC3)nc(NC3CCCCCC3)c2cc1OC	–
0	10	0.12	18	0.35	–	–	COc1cc2nc(N3CCC(N(C)C4CCCC4)CC3)nc(NC3CCCCCC3)c2cc1OC	–
54	71	–	480	–	1900	–	COc1cc2nc(N3CCC(N4CCCC4)CC3)nc(NC3CCCCC3)c2cc1OC	–
< 0	< 0	–	–	–	–	–	COc1cc2nc(N3CCC(N4CCCC4)CC3)nc(N(C)C)c2cc1OC	–
0	10	0.23	55	0.21	–	–	COc1cc2nc(N3CCN(C4CCCCC4)CC3)nc(NC3CCCCCC3)c2cc1OC	–
–	10	1.4	200	–	–	–	c1ccc2c(NC3CCCCCC3)nc(N3CCC(N4CCCC4)CC3)nc2c1	–
< 0	< 0	–	–	–	–	–	COc1cc2nc(N(C)CCc3ccccc3)nc(NC3CCCCCC3)c2cc1OC	–
8	< 0	–	–	–	–	–	COc1cc2nc(N3CCOCC3)nc(NC3CCCCCC3)c2cc1OC	–
77	65	–	260	–	730	–	COc1cc2nc(N3CCC(N(C)C)CC3)nc(NC3CCCCCC3)c2cc1OC	–
< 0	1	–	–	–	–	–	COc1cc2nc(N3CCC(Cc4ccccc4)CC3)nc(NC3CCCCCC3)c2cc1OC	–
< 0	13	–	–	–	–	–	COc1cc2nc(NCc3ccccc3)nc(NC3CCCCCC3)c2cc1OC	–

inhibition [1] [%]	inhibition [2] [%]	Activity [3] [µM]	IC50 [4] [nM]	Activity [5] [µM]	IC50 [6] [nM]	inhibition [8] [%]	Compound	Activity [7]
< 0	11	–	–	–	–	–	COc1cc2nc(N3CCC(N4CCCC4)CC3)nc(NC3CCC(C(C)(C)C)CC3)c2cc1OC (stereo unspecified)	–
68	68	–	220	–	660	–	COc1cc2nc(N3CCN(C(C)C)CC3)nc(NC3CCCCCC3)c2cc1OC	–
< 0	10	–	–	–	–	–	COc1cc2nc(N3CCC(N4CCCC4)CC3)nc(NCc3ccccc3)c2cc1OC	–
6	10	–	–	–	–	–	CCOC(=O)N1CCC(Nc2nc(N3CCC(N4CCCC4)CC3)nc3cc(OC)c(OC)cc23)CC1	–
6	< 0	–	–	–	–	–	COc1cc2nc(NC(C)C)nc(NC3CCCCCC3)c2cc1OC	–
16	16	–	–	–	–	–	COc1cc2nc(N3CCC(N4CCCC4)CC3)nc(NC3CCCCNC3=O)c2cc1OC (stereo unspecified)	–
100	93	0.2	19	0.13	70	–	COc1cc2nc(N3CCC(N4CCCC4)CC3)nc(NC3CCCCCC3)c2cc1OC	Toxic
18	1	–	–	–	–	–	COc1cc2nc(NCCN3CCCCC3)nc(NC3CCCCCC3)c2cc1OC	–
0	10	0.31	32	0.6	–	–	COc1cc2nc(N3CCC(N4CCC(F)CC4)CC3)nc(NC3CCCCCC3)c2cc1OC	–
17	18	–	–	–	–	–	COc1cc2nc(N3CCC(N4CCCC4)CC3)nc(NC3CCCC3)c2cc1OC	–
4	7	–	–	–	–	–	COc1cc2nc(N3CCC(N4CCCC4)CC3)nc(NCCc3ccccc3)c2cc1OC	–
< 0	17	–	–	–	–	–	COc1cc2nc(N3CCC(C(N)=O)CC3)nc(NC3CCCCCC3)c2cc1OC	–
54	71	–	200	–	1200	–	COc1cc2nc(N3CCC(N4CCCC4)CC3)nc(NC3CCCCCCC3)c2cc1OC	–
< 0	0	–	–	–	–	–	COc1cc2nc(NCc3cccs3)nc(NC3CCCCCC3)c2cc1OC	–
–	10	–	510	–	–	12	COc1cc2nc(C3CCN(C4CCCCC4)CC3)nc(NC3CCCCCC3)c2cc1OC	–
< 0	3	–	–	–	–	–	CCNc1nc(N2CCC(N3CCCC3)CC2)nc2cc(OC)c(OC)cc12	–
< 0	16	–	–	–	–	–	COc1cc2nc(NCCc3ccccc3)nc(NC3CCCCCC3)c2cc1OC	–
–	10	0.12	13	0.22	–	–	COc1ccc2c(NC3CCCCCC3)nc(N3CCC(N4CCCC4)CC3)nc2c1	–
2	< 0	–	–	–	–	–	COc1cc2nc(N3CCC(N4CCCC4)CC3)nc(N3CCOCC3)c2cc1OC	–
7	7	–	–	–	–	–	COc1cc2nc(N3CCN(c4ccccc4)CC3)nc(NC3CCCCCC3)c2cc1OC	–
